M4 ag: agonists of human muscarinic M4 receptor (CHRM4) | CHO-K1 hM4/Gqi5, Fluo-8 calcium fluorescence; vehicle 0%, full acetylcholine response 100% | activation, % at 3 µM | P08173 | 360,000 tested, 0.14% active | AID 624127;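 active = activation above the run mean over all test wells plus 3 SD, cut at about 32% in these data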;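 also: peak over basal fluorescence ratio per well then scaled between controls; 0% = DMSO wells and 100% = acetylcholine at EC100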
M4 antag: CHRM4 antagonism in calcium assay | 360,000 tested, 0.73% active | CHO-hM4 cells, ACh EC80, Fluo-8 calcium fluorescence | inhibition, % at 3 µM | P08173;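 active = inhibition above its plate's cutoff, the mean inhibition of sample wells plus 3 SD, cut at about 27% in these data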;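 also: 0% = acetylcholine EC80 with DMSO and 100% = DMSO without agonist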
M4 PAM: potentiates acetylcholine response at human M4 receptor. P08173. CHO-K1 hM4/Gqi5, Fluo-8 calcium fluorescence, ACh EC20; 0% = ACh EC20, 100% = maximal ACh. activation, % at 3 µM. 360,000 tested, 0.4% active. AID 624126;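 active = activation above its plate's cutoff, the mean activation of sample wells plus 3 SD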
M5 antag: blocks acetylcholine activation of human M5 receptor; P08912; CHO-hM5 cells, Fluo-8 calcium fluorescence, ACh EC80; inhibition, % at 3 µM; 360,000 tested, 0.59% active; AID 624040;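 active = inhibition above a per-plate cutoff, the mean of that plate's test compounds plus 3 SD, cut at about 27% in these data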;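 also: 0% = acetylcholine EC80 with DMSO and 100% = DMSO without agonist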
Target sequence (P08912 whole entry, looked up): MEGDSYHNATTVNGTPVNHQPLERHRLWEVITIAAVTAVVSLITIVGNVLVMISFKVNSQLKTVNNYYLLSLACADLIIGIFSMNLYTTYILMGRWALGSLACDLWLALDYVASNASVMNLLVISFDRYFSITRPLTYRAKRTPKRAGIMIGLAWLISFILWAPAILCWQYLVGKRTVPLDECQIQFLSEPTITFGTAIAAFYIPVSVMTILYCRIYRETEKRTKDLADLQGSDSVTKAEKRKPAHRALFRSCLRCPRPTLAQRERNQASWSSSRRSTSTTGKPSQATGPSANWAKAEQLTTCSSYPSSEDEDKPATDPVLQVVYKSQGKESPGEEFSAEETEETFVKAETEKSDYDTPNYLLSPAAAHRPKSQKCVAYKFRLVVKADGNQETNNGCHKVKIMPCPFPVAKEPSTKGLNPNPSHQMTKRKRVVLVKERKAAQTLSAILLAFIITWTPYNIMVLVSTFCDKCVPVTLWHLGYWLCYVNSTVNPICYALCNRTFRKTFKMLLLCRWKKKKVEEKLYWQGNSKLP
CHRM5 agonist: agonists of human muscarinic M5 receptor (CHRM5). P08912. CHO-K1 hM5 cells, Fluo-8 calcium fluorescence; 0% DMSO wells, 100% maximal acetylcholine response. activation, % at 3 µM. 360,000 tested, 0.19% active. AID 624037;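 active = activation above the run's mean over test compounds plus 3 SD, cut at about 23% in these data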;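 also: signal is peak over basal fluorescence ratio across the kinetic read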
M5 PAM: CHRM5 positive allosteric modulation; 360,000 tested, 0.3% active; P08912; activation, % at 3 µM; CHO-K1 hM5, Fluo-8 calcium, ACh EC20 PAM; 0% = ACh EC20, 100% = ACh EC100;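 active = activation above the run cutoff, the mean activation of all test compounds plus 3 SD, cut at about 18% in these data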
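Measured by: Fluo-8 calcium fluorescence; material: human M5 receptor in CHO-K1 cells; schedule: Post-acetylcholine fluorescence recording 140 s; benchmarks: low control EC20 acetylcholine (0%), high control EC100 acetylcholine (100%); read-out: Max/basal fluorescence ratio as % of EC20–EC100 ACh window; compound: single dose, 3 µM nominal final test concentration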
An asterisk follows results filed as active. An excerpt weighted towards active compounds, which were near 1.8% of everything screened.

SMILES	M4 ag	M4 antag	M4 PAM	M5 antag	CHRM5 agonist	M5 PAM
O=C(c1ccc(-c2nnc(Nc3ccccc3)c3ccccc23)cc1)N1C[C@H]2C[C@H](C1)c1cccc(=O)n1C2	0.6	-9.9	1.3	15.1	-2.4	-1.3
Cc1nc(SCc2nc3ccc([N+](=O)[O-])cc3[nH]2)c2oc3ccccc3c2n1	1.1	-5.5	-0.9	1.5	3.9	2.4
O=C(Nc1cccc(S(=O)(=O)N2CCCCC2)c1)c1ccccc1NS(=O)(=O)c1ccc(F)cc1	10.9	-1.2	3.1	41.1*	5.5	-11.5
CC1=C(C(=O)N(C(C)C)C(C)C)CC(CC(=O)NCc2cccc3ccccc23)C(=O)N1Cc1ccccc1 (centres undefined)	1.1	1.2	-6.0	4.5	-1.6	-2.1
O=c1[nH]c2ccccc2c2ccc(Cl)cc12	0.5	-11.9	0.9	11.9	-3.5	-0.6
COC(=O)C(NC(=O)C(CC(C)C)NC(=O)C1CCC(C)CC1)C(C)C (centres undefined)	0.0	4.1	-0.8	36.0*	2.5	35.6*
Cc1onc(-c2c(F)cccc2Cl)c1C(=O)Nc1ccc(S(=O)(=O)N2CCOCC2)cc1	4.2	-1.7	0.0	10.0	-1.1	-0.8
CCN(CC(=O)Nc1ccc2c(c1)OCCO2)C(=O)/C=C/c1cccc(OC)c1OC	4.4	-14.7	22.9	-12.7	25.3*	11.1
O=C(CSc1nc2ccccc2c(=O)n1Cc1ccco1)N1CCCCCC1	0.1	5.0	13.3	5.2	0.1	-4.2
C/C(=N\NC(=O)c1nnn(-c2nonc2N)c1CN1CCOCC1)c1ccc(CC(C)C)cc1	3.2	-6.7	1.1	2.7	-4.3	-3.3
CCOc1ccc(NC(=O)c2ccccc2C(=O)c2ccccc2)cc1OCC	-0.7	12.5	-10.7	-1.7	-2.1	1.2
CCn1c(COc2ccccc2)nnc1SCC(=O)C(C)(C)C	3.5	-3.4	26.0*	-2.1	0.6	1.8
CCCCNc1c(-c2cccc(-c3cc(C(C)=O)cs3)c2)nc2ccc(C)cn12	20.8	26.4	-11.4	19.8	-4.9	-34.5
O=C(N1CCCC1)C12CCC3CC(CC(C3)C1)C2	0.4	-13.6	8.3	-6.3	-7.8	19.1*
COc1cc(C)ccc1S(=O)(=O)NC(=O)C1(C)CCN1C(=O)Cc1ccc(C(C)(C)C)cc1 (centres undefined)	0.6	0.1	2.6	3.2	-1.3	-3.1
Cc1c(C(=O)NCc2ccc3c(c2)OCO3)oc2ccc(Br)cc12	-1.1	2.4	2.7	12.2	-2.5	-5.9
O=C(O)c1cc(-c2cccc(Cl)c2)nc2nc(N3CCCCC3)sc12	0.1	3.0	3.8	1.6	-1.1	-5.2
CCOc1cc(CNCCc2ccc(S(N)(=O)=O)cc2)ccc1OCc1ccccc1	20.0	18.8	-20.0	12.5	-3.8	-16.0
CCCCOC(=O)/C=C/c1c(C)[nH]c(=O)[nH]c1=O	0.7	-2.9	22.3*	4.4	-4.4	8.4
CCCCCCCC(O)CC(CC1CCCCC1)C(=O)NN (centres undefined)	1.1	14.9	33.7*	-3.6	-3.6	13.2
Cc1cc(N2CCC(C)CC2)c(F)cc1[N+](=O)[O-]	0.5	-3.4	0.7	-10.9	2.6	3.8
Cc1ccc(NC(=O)CNc2ccc(Cl)c(Cl)c2)cc1S(=O)(=O)N(C)C	27.4	32.6*	-11.1	23.6	8.7	-14.2
O=C(Cc1c(F)cccc1Cl)Nc1cc(S(=O)(=O)N2CCOCC2)ccc1N1CCOCC1	3.7	-3.1	5.2	0.6	-8.4	15.7
Cc1cccc(N2C(=O)CN=C2Nc2nc(C)cc(C)n2)c1	1.3	-15.1	18.3*	-0.8	-4.7	-6.7
COc1ccc(NC(=O)COc2ccc(N(C)S(=O)(=O)c3ccc(Cl)cc3)cc2)cc1OC	19.8	12.1	-8.8	29.1*	7.2	-34.1
SMILES	M4 ag	M4 antag	M4 PAM	M5 antag	CHRM5 agonist	M5 PAM
O=C(CSc1nc2ccccc2[nH]1)Nc1ccc(N2CCOCC2)cc1	5.5	-9.3	0.3	-3.7	-0.2	1.4
CCN(CC)C(=O)c1cccc(-c2csc(C(C)(NC(C)=O)c3ccccc3)n2)c1 (centres undefined)	2.2	-15.9	0.3	5.4	-1.9	-3.3
O=[N+]([O-])c1cccc(COc2ccc(CN3CCCC3)cc2)c1	1.6	28.4*	-13.1	5.8	-3.6	-12.9
COc1ccc(CC(O)COS(N)(=O)=O)cc1 (centres undefined)	0.6	-8.2	14.8	0.1	2.5	8.3
COc1ccc([C@H]2N[C@]3(CCCN(Cc4ccc(Br)cc4)C3=O)[C@H]3C(=O)N(C)C(=O)[C@@H]23)cc1	0.3	4.5	-3.0	0.4	-0.2	-1.5
COc1ccc(C(=O)Nc2ccc(N3CCN(C(=O)C(C)C)CC3)cc2)cc1[N+](=O)[O-]	1.1	-3.0	22.7*	9.9	2.5	-0.5
Cc1c(C(C)C)c(=O)n(-c2ccc(S(=O)(=O)NC3CCCCC3)cc2)n1C	14.7	1.9	-7.1	30.3*	2.2	-13.7
COc1cccc(CC(=O)OC(C)C(=O)Nc2ncc(Cl)cc2Cl)c1 (centres undefined)	2.8	-22.3	10.0	10.8	-4.4	-13.3
CCOC1=C2CN(S(=O)(=O)c3ccc(C)cc3)C(c3ccccc3)CC2N(S(=O)(=O)c2ccc(C)cc2)C(c2ccc(Br)cc2)C1 (centres undefined)	2.7	-12.3	17.6	-0.7	1.8	5.2
COC(=O)C1CCN(c2cc(=O)n(Cc3ccc(F)cc3)c(=O)[nH]2)CC1	0.6	3.4	-5.7	-7.7	3.4	0.7
COc1ccc(C(O)c2nc(-c3ccc(Cl)cc3)cs2)cc1 (centres undefined)	7.4	-7.6	2.4	6.8	4.6	-4.8
Cc1ccncc1CNC(=O)c1ccccc1	0.2	-0.1	-2.5	12.9	0.6	-5.0
Cc1csc2c(N3CCN(C(=O)Nc4ccccc4)CC3)ncnc12	15.2	6.2	-19.9	5.6	8.2	-12.8
CCCCN1C(N)=NC[C@@H]1Cc1ccc(O)cc1	-0.2	9.7	5.3	9.3	-3.0	-5.3
FC(F)(F)c1cccc(N2CCN(C(=S)NCC3CCCO3)CC2)c1 (centres undefined)	9.6	-2.2	-8.3	27.2*	-1.4	-16.0
COc1ccc(C2C(C(=O)O)CCC(=O)N2c2ccc(OC)cc2)cc1 (centres undefined)	1.6	2.0	-3.8	-5.2	0.6	-4.4
CCOC(=O)C1(CCCc2ccccc2)CCN(C(=O)CSC)CC1	4.0	4.5	-4.9	2.0	1.7	-1.5
O=C(Nc1ccccc1OC(F)F)c1ccc(F)cc1	0.3	-4.7	12.2	-16.1	-1.4	24.2*
C[C@H](CO)N1C[C@H](C)[C@@H](CN(C)C(=O)Nc2ccc3c(c2)OCO3)Oc2c(NC(=O)Nc3ccc4c(c3)OCO4)cccc2C1=O	21.4	26.9*	-6.7	22.7	2.2	-24.5
